Measurements taken from ChEMBL document CHEMBL4028848, “Discovery of N-{4-[5-(4-Fluorophenyl)-3-methyl-2-methylsulfanyl-3H-imidazol-4-yl]-pyridin-2-yl}-acetamide (CBS-3595), a Dual p38α MAPK/PDE-4 Inhibitor with Activity against TNFα-Related Diseases” (J Med Chem, 2017).
Blank lines part the entries; values can stand above or below the compound they belong to. The source made the active and inactive calls. The calls are words filed in the database; no cut-off is given here.

Key:
[1] = molecular target: Casein kinase I isoform delta (Homo sapiens) (UniProt P48730); experiment: Inhibition of CK1delta (unknown origin) at 3 uM relative to control
Casein kinase I isoform delta (Homo sapiens), sequence (P48730 whole entry, looked up, canonical isoform): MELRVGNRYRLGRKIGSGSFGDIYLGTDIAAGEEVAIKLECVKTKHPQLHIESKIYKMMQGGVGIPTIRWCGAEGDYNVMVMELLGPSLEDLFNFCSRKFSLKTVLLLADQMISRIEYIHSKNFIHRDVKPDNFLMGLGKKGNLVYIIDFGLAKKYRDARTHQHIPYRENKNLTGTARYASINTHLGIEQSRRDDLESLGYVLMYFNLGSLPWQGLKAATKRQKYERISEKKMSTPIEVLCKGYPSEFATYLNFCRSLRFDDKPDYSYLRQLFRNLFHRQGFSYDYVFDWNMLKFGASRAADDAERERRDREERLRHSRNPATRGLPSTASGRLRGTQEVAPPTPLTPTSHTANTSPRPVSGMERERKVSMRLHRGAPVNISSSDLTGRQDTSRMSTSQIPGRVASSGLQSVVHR

[2] = Drug level in cynomolgus monkey liver microsomes treated with CBS-3595 at 10 to 100 uM; format: ADME, Macaca fascicularis, microsome
Outline: (§1)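 Test compound incubated at 10, 30 and 100 μM with liver microsomes from rat, Cynomolgus monkey or human, and metabolites monitored.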

[3] = molecular target: Mitogen-activated protein kinase 11 (Homo sapiens) (UniProt Q15759); experiment: Inhibition of p38MAPK beta (unknown origin) at 10 uM relative to control
Mitogen-activated protein kinase 11 (Homo sapiens), sequence (Q15759 whole entry): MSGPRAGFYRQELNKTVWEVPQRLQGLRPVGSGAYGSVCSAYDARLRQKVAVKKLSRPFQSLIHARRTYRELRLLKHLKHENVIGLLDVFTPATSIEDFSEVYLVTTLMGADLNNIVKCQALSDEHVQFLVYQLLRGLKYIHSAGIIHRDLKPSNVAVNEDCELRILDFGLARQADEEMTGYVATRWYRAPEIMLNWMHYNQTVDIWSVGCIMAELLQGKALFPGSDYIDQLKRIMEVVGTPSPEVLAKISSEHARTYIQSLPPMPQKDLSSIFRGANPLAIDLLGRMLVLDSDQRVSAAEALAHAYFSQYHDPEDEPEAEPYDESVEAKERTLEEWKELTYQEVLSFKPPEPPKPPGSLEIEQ

[4] = molecular target: Rho-associated protein kinase 2 (Homo sapiens) (UniProt O75116); experiment: Inhibition of ROCK-2 (unknown origin) at 10 uM
Rho-associated protein kinase 2 (Homo sapiens), sequence (O75116 whole entry, looked up): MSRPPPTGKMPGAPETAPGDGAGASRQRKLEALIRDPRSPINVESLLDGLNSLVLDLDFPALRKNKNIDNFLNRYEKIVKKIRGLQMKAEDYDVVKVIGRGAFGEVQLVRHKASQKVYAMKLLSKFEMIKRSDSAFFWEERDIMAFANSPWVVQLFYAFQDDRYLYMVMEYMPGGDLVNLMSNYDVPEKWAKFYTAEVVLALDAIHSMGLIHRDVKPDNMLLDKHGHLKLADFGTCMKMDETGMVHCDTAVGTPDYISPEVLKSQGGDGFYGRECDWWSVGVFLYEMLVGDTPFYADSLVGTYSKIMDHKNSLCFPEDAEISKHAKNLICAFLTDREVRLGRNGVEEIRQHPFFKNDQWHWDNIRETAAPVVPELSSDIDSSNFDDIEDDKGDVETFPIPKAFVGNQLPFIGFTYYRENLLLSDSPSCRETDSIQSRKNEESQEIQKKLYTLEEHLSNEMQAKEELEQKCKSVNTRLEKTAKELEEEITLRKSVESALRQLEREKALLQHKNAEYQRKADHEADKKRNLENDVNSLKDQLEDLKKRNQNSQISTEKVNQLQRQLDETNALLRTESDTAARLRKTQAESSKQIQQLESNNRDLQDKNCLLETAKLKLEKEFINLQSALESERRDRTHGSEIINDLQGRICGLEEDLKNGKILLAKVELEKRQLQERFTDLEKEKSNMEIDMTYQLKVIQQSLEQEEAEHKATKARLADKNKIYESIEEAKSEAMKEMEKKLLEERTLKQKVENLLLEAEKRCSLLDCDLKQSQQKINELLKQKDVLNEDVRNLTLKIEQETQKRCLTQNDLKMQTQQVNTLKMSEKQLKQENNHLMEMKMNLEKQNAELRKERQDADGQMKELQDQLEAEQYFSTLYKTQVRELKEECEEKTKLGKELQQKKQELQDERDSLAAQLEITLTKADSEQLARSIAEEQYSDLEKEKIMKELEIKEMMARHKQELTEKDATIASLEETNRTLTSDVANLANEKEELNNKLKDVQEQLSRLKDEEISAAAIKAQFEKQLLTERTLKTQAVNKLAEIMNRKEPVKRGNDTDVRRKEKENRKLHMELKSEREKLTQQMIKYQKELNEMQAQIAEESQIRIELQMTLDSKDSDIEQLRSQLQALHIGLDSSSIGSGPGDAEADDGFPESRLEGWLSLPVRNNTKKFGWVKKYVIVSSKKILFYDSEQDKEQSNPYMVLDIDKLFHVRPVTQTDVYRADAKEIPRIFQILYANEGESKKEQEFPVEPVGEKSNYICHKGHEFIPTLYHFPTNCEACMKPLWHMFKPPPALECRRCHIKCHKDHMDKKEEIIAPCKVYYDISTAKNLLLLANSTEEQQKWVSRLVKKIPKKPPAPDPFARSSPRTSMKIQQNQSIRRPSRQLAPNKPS

[5] = Tmax in male Sprague-Dawley rat at 30 mg/kg, po by LC-MS/MS analysis; format: ADME, organism-based; conditions: in vivo
[6] = test system: Salmonella typhimurium; experiment: Genotoxicity in Salmonella typhimurium in presence of S9 fraction by Ames test; format: toxicity; conditions: salmonella enterica subsp. enterica serovar typhimurium
Outline: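 Bacterial reverse mutation (Ames) test in S. typhimurium and E. coli strains, run with and without S9 mix.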

[7] = molecular target: Dual specificity mitogen-activated protein kinase kinase 6 (Homo sapiens) (UniProt P52564); experiment: Inhibition of MKK6 (unknown origin) assessed as decrease in p38alpha MAPK phosphorylation at 10 uM relative to control
Dual specificity mitogen-activated protein kinase kinase 6 (Homo sapiens), sequence (P52564 whole entry): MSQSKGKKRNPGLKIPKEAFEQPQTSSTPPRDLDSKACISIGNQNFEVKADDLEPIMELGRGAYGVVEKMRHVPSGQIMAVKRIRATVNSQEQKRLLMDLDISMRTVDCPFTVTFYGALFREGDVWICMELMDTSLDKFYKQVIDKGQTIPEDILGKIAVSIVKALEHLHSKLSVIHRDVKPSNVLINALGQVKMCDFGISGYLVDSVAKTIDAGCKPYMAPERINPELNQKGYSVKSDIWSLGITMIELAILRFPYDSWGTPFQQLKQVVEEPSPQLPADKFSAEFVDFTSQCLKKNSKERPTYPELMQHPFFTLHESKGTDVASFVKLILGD

[8] = test system: Mus musculus; experiment: In vivo inhibition of P38 MAPKalpha in BALB/c mouse assessed as decrease in LPS/GalN-stimulated TNFalpha level in plasma at 3 mg/kg, po administered via gavage pretreated for 1 hr followed by LPS/GalN addition measured after 1.5 hrs relative to control; format: functional
Outline: (§2)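 Male BALB/c mice, n = 6/group, given 3, 10 or 30 mg/kg orally by gavage 1 h before i.p. D-GalN (500 mg/kg) plus LPS (1.5 μg/kg). Blood was taken by cardiac puncture and plasma TNFα measured against a vehicle-only control.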

[9] = test system: Homo sapiens; experiment: Cmax in human assessed as 4-(4-(4-fluorophenyl)-1-methyl-2-(methylsulfinyl)-1H-imidazol-5-yl)pyridin-2-amine formation at 20 mg, po administered as single dose; format: ADME, organism-based; set-up: dose 20 mg, route oral; conditions: in vivo
Outline: (§3)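 Oral single-dose PK; plasma concentrations of parent and metabolite measured. Dogs: blood sampled 0.25 to 24 h after dosing. Humans: healthy subjects, placebo-controlled single-blind randomized consecutive dosing, plasma sampled predose and 0.25–36 h post dose. 10 mg also given fasting and fed in crossover. Parameters derived from individual concentration–time profiles.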

[10] = test system: Rattus norvegicus; experiment: In vivo inhibition of P38 MAPKalpha in Lewis rat assessed as decrease in LPS-stimulated TNFalpha level in serum at 10 mg/kg, po pretreated for 5 hrs followed by LPS addition measured after 1.5 hrs post dose; format: functional, organism-based
Outline: (§4)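 Lewis rats, n = 8/group: females dosed orally at 10 mg/kg at −1, −3 or −5 h relative to LPS challenge, plus one male group dosed at −1 h. Male and female vehicle controls were given at −1 h. Serum TNFα was measured after LPS and compared with vehicle.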

[11] = Half life in male Sprague-Dawley rat at 30 mg/kg, po by LC-MS/MS analysis; format: ADME, organism-based; conditions: in vivo
[12] = test system: Rattus norvegicus; experiment: In vivo inhibition of P38 MAPKalpha in Lewis rat assessed as decrease in LPS-stimulated TNFalpha level in serum at 10 mg/kg, po pretreated for 3 hrs followed by LPS addition measured after 1.5 hrs post dose; format: functional, organism-based; outline: as §4
[13] = AUC (0 to infinity) in mongrel dog at 30 mg/kg, po by LC-MS/MS analysis; format: ADME, organism-based, Canis lupus familiaris; set-up: dose 30 mg/kg, time infinity, route oral; conditions: in vivo
Outline: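 Two mongrel dogs received a single oral dose of 30 mg/kg. Blood was sampled from 0.25 to 24 h and plasma parent concentrations were determined.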

[14] = Half life in mongrel dog at 30 mg/kg, po by LC-MS/MS analysis; format: ADME, organism-based, Canis lupus familiaris; conditions: in vivo; outline: as §3
[15] = test system: Rattus norvegicus; experiment: Antiarthritic activity in Lewis rat assessed as collagen oligomeric matrix protein level in serum at 25 mg/kg, po bid administered for 10 days (Rbv = 0.17 +/- 0.02 U/l); format: functional
Outline: (§5)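 Collagen-induced arthritis in male Lewis rats (5–6 per group). Groups received vehicle, dexamethasone 1 mg/kg, test item 50 mg/kg once daily, or 25 mg/kg twice daily for 10 days. Body weight, arthritic score and paw volume were monitored, and serum COMP was measured at the end.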

[16] = test system: Rattus norvegicus; experiment: Toxicity in single po dosed rat assessed as effect on respiratory rate at 30 mg/kg, po administered as single dose; format: organism-based; conditions: in vivo
[17] = Half life in female Sprague-Dawley rat at 30 mg/kg, po by LC-MS/MS analysis; format: ADME, organism-based; conditions: in vivo
[18] = test system: Mus musculus; experiment: In vivo inhibition of P38 MAPKalpha in BALB/c mouse assessed as decrease in LPS/GalN-stimulated TNFalpha level in plasma at 30 mg/kg, po administered via gavage pretreated for 1 hr followed by LPS/GalN addition measured after 1.5 hrs relative to control; format: functional; outline: as §2
[19] = Tmax in Beagle dog at 40 mg/kg, po by LC-MS/MS analysis; format: ADME, organism-based, Canis lupus familiaris; conditions: in vivo
[20] = test system: Rattus norvegicus; experiment: Antiarthritic activity in Lewis rat assessed as decrease in collagen-induced arthritic score at 25 mg/kg, po bid administered for 10 days; format: functional, organism-based; outline: as §5
[21] = test system: Liver; experiment: Drug metabolism in human liver microsomes assessed as 4-(4-(4-fluorophenyl)-1-methyl-2-(methylsulfinyl)-1H-imidazol-5-yl)pyridin-2-amine formation at 10 to 100 uM; format: ADME, microsome; outline: as §1
[22] = molecular target: Adenosine receptor A1 (Homo sapiens) (UniProt P30542); experiment: Antagonist activity at adenosine A1 receptor (unknown origin) at 10 uM relative to control
Adenosine receptor A1 (Homo sapiens), sequence (P30542 whole entry): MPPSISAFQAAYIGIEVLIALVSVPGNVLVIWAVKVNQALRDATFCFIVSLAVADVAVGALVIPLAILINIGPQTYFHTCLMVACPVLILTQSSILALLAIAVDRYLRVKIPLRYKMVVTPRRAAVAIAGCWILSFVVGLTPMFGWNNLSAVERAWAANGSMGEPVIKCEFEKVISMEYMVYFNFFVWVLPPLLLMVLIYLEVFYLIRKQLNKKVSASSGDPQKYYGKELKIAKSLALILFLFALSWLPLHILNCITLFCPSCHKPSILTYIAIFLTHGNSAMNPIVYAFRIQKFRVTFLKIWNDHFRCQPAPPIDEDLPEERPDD

[23] = Drug metabolism in cynomolgus monkey liver microsomes assessed as 4-(4-(4-fluorophenyl)-1-methyl-2-(methylsulfonyl)-1H-imidazol-5-yl)pyridin-2-amine formation at 10 to 100 uM; format: ADME, Macaca fascicularis, microsome; outline: as §1
[24] = Cmax in male Sprague-Dawley rat at 30 mg/kg, po by LC-MS/MS analysis; format: ADME, organism-based; set-up: dose 30 mg/kg, route oral; conditions: in vivo
[25] = molecular target: Casein kinase I isoform delta (Homo sapiens) (UniProt P48730); experiment: Inhibition of CK1delta (unknown origin) at 10 uM relative to control
[26] = test system: Rattus norvegicus; experiment: Toxicity in Sprague-Dawley rat assessed as piloerection at 2000 mg/kg, po administered via gavage measured on day 1 and 2; format: organism-based; conditions: in vivo
[27] = test system: Rattus norvegicus; experiment: In vivo inhibition of P38 MAPKalpha in Sprague-Dawley rat assessed as decrease in LPS-stimulated TNFalpha level in serum at 10 mg/kg, po pretreated for 1 hr followed by LPS addition measured after 2 hrs relative to control; format: functional
Outline: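 Sprague–Dawley rats (8/group) were dosed orally with vehicle or 1, 3 or 10 mg/kg. LPS 0.1 mg/kg i.v. was given 1 h after dosing. Blood was collected 2 h later and serum TNFα measured. Inhibition was calculated relative to the mean of vehicle-treated animals.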

[28] = molecular target: Ephrin type-B receptor 2 (Homo sapiens) (UniProt P29323); experiment: Inhibition of EphB2 (unknown origin) at 10 uM relative to control
Ephrin type-B receptor 2 (Homo sapiens), sequence (P29323 whole entry): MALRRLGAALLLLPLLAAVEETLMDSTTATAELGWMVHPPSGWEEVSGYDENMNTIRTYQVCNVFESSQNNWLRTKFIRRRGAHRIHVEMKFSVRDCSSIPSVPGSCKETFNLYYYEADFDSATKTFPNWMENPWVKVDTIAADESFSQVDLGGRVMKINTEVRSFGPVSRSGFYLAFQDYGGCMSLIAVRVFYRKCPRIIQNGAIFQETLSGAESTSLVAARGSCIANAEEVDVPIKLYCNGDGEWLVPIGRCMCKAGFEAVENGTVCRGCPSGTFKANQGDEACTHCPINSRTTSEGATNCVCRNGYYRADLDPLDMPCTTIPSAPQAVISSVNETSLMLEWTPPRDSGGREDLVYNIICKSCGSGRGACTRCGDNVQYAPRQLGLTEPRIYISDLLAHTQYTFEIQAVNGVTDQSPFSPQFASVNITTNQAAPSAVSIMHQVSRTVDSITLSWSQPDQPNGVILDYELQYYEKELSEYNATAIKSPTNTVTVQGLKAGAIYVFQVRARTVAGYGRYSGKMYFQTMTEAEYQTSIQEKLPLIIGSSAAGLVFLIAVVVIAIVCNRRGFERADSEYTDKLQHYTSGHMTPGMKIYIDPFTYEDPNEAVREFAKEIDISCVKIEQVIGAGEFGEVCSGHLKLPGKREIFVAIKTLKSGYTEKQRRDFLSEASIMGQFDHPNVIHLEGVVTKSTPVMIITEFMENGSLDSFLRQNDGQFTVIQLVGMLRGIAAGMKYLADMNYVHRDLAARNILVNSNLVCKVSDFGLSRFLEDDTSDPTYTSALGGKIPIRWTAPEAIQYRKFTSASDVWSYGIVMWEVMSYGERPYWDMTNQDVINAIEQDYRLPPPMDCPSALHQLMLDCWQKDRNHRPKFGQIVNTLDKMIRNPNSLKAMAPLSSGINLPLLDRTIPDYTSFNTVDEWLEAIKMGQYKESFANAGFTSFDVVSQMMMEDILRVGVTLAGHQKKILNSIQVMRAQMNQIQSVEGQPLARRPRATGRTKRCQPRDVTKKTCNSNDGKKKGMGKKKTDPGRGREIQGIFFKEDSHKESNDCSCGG

[29] = test system: Cynomolgus monkey; experiment: Toxicity in cynomolgus monkey assessed as decrease in PQ at 6 to 20 mg/kg, po; format: organism-based, Macaca fascicularis; conditions: in vivo
[30] = species: Homo sapiens; experiment: Inhibition of PDE4 in human U937 cells assessed as [3H]cAMP hydrolysis at 1 uM relative to control; format: cell-based

inhibition [1]: 88%
Drug metabolism [2]: Metabolite_Detected
inhibition [3]: inactive
inhibition [4]: inactive
SMILES: Cn1c([S+](C)[O-])nc(-c2ccc(F)cc2)c1-c1ccnc(N)c1 (stereo not given)

SMILES: CC(=O)Nc1cc(-c2c(-c3ccc(F)cc3)nc([S+](C)[O-])n2C)ccn1 (stereo not given)
Tmax [5]: 0.5 h
Activity [6]: Non-Toxic
inhibition [7]: 62%
inhibition in vivo at 3 mg/kg [8]: 82%
Cmax [9]: 309 nM
inhibition [10]: Active
half-life [11]: 1.8 h
inhibition [12]: Active
AUC(0-inf) [13]: 96.8 µM·h
half-life [14]: 3.85 h
Activity [15]: 0.08 U/L
Activity [16]: Non-Toxic
half-life [17]: 2.2 h
inhibition in vivo at 30 mg/kg [18]: 95%
Tmax [19]: 1.5 h
Activity [20]: Active
Drug metabolism [21]: Metabolite_Detected
inhibition [22]: 58%
Drug metabolism [23]: Metabolite_Detected
Cmax [24]: 3400 nM
inhibition [25]: 94%
Activity [26]: Toxic
inhibition in vivo at 10 mg/kg [27]: 96%
inhibition [28]: 60%
Activity [29]: Toxic
inhibition [30]: 73%
